Measurements gathered from unrelated publications.
Lines come from different studies, so protocols differ.
Target: MAP/microtubule affinity-regulating kinase 3 (MARK3, Homo sapiens, UniProt P27448)

| SMILES | assay | setting | measurement | value |
| --- | --- | --- | --- | --- |
| CCCCC(=O)Nc1ccc(-c2ccc3ncn(CCC)c(=O)c3c2)cn1 | binding, competition with immobilised ligand | 0.5 µM | remaining binding | 91% |
| C#Cc1cnc(Nc2ccnc(CO)c2)nc1Nc1ccccc1S(C)(=O)=NC#N (centres unmarked) | cell-free assay | 1 µM | remaining signal | 42% |
| CN1CCN(C(=O)c2ccc(NC(=O)Nc3ccc(N(C)c4ccnc(Nc5ccc(CS(C)(=O)=O)cc5)n4)cc3)cc2)CC1 | binding | 1 µM | remaining binding | 43% |
| CO[C@@H]1[C@H](N(C)C(=O)c2ccccc2)C[C@H]2O[C@]1(C)n1c3ccccc3c3c4c(c5c6ccccc6n2c5c31)C(=O)NC4 | enzyme activity, inhibitor | 1 µM | inhibition | 95% |
| Cc1ccc(NC(=O)c2ccnc(C(F)(F)F)c2)cc1-c1cc(OCCO)nc(N2CCOCC2)c1 | binding | 1 µM | remaining binding | 97% |
| N#Cc1ccc(NC(=O)Nc2ccccc2)cc1 | cell-free assay, competition with immobilised ligand | 25 µM | remaining binding | 78% |
| C1=C/COCc2cc(ccc2OCCN2CCCC2)Nc2nccc(n2)-c2cccc(c2)COC/1 | binding | 0.1 µM | remaining binding | 100% |
| Cc1cc(O)c(-c2ccc([C@@H](C)CN(C)C)cc2)c2c1[nH]c(=O)c1sccc12 | enzyme activity, inhibitor | 0.1 µM | inhibition | -0.763% |
| CC(C)S(=O)(=O)c1ccc2nccc(Nc3ccc4sc(C5CCCC5)nc4c3)c2c1 | enzyme activity, inhibitor | 1 µM | activity vs control | 120% |
| COc1ccc2oc(-c3ccc4nc(N)oc4c3)c/c(=N\c3ccccc3NC(=O)CCN)c2c1 | binding | 1 µM | remaining binding | 104% |
| CC#CC(=O)N1CCC[C@H]1c1nc(-c2ccc(C(=O)Nc3ccccn3)cc2)c2c(N)nccn12 | enzyme activity, inhibitor | 1 µM | inhibition | 0% |
